8 compounds from ChEMBL document CHEMBL3351391, “Bioactive dihydronaphthoquinone derivatives from Fusarium solani” (J Nat Prod, 2014) can be followed below.

The test system of test [1] is HeLa. Kind of test: Induction of ROS generation in human HeLa cells at 10 to 60 uM after 3 hrs by CM-H2DCFDA dye based assay. It is filed as functional, cell-based.
For test [2], the system named is HeLa. Put plainly: Cytotoxicity against human HeLa cells after 48 hrs by WST8 assay. It is filed as functional, cell-based. Put shortly:
(§1)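 WST-8 viability after 48 h exposure to a concentration series. Plating was 1 × 10^4 or 5 × 10^3 cells per well. HeLa and HuH-7 were grown in DMEM and HCT116 in RPMI 1640, each with 10% FBS. HUVEC were grown in endothelial cell growth medium. Kit reagent was added for 30–180 min at 37 °C, then absorbance was read at 450 nm. Doxorubicin was the positive control.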

Test [3] can be described thus: Cytotoxicity against human HuH7 cells after 48 hrs by WST8 assay. The class given is functional, cell-based. To be noted: Huh-7, 48 h. Put shortly:
as §1
Background: Formazan colour is commonly taken as a measure of viable cells.

Test [4] is described as follows: Cytotoxicity against human HCT116 cells after 48 hrs by WST8 assay. It is filed as functional, cell-based. To be noted: HCT-116, 48 h. Put shortly:
as §1

Another test relates to HUVEC. Kind of test: Cytotoxicity against HUVEC cells after 48 hrs by WST8 assay. It is filed as functional, cell-based. To be noted: Homo sapiens. Put shortly:
as §1

Test [5] concerns HeLa. Put plainly: Induction of ROS generation in human HeLa cells at 1 uM after 3 hrs by CM-H2DCFDA dye based assay. The class given is functional, cell-based. The method in brief: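 HeLa cells were treated with agent over 0–10 μM; the methods give 1 h and the figure legend gives 3 h. Cells were then loaded with 10 μM CM-H2DCFDA for 20 min at 37 °C and washed. DCF fluorescence was read on a plate reader at ex 490/em 535 nm, n = 3.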

Test [6] concerns HeLa. Kind of test: Cytotoxicity against human HeLa cells assessed as reduction in cell viability at 10 to 30 uM in presence of 10 mM NAC after 48 hrs by WST8 assay. It is filed as functional, cell-based. Put shortly:
(§2)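 HeLa cells were exposed to 0–30 μM agent for 48 h, with or without 10 mM N-acetylcysteine as ROS scavenger. Viability was then read by WST-8 (tetrazolium reduction, absorbance 450 nm). Data are mean ± SD, n = 3.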

Test [7] deals with HeLa. Kind of test: Induction of apoptosis in human HeLa cells assessed as DNA fragmentation at 4 uM after 48 hrs by TUNEL assay. The class given is functional, cell-based. The method in brief: (§3)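 HeLa cells were plated at 2.5 × 10^4 per chamber-slide well and exposed for 48 h at 37 °C. Doses were 4.0 μM test agent or 0.2 μM doxorubicin (positive control). DNA fragmentation was detected by TUNEL (ApopTag Red) under fluorescence microscopy. Apoptotic cells were counted among ≥200 cells per condition, as mean ± SD of three independent experiments.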

The test system of test [8] is HeLa. Put plainly: Induction of cell death in human HeLa cells at 10 uM after 1 hr.
The test system of test [9] is HeLa. Kind of test: Cytotoxicity against human HeLa cells assessed as reduction in cell viability in presence of 10 mM NAC after 48 hrs by WST8 assay. It is filed as functional, cell-based. Put shortly: as §2
For test [10], the system named is HeLa. Kind of test: Induction of apoptosis in human HeLa cells assessed as DNA fragmentation at 0.2 uM after 48 hrs by TUNEL assay. The class given is functional, cell-based. The method in brief: as §3

Activity calls are given as the source filed them. The calls are words filed in the database; no cut-off is given here. Bounds are passed on as bounds.

On to `CC1=CC(=O)c2ccccc2C1=O`, for which the outcome with HeLa [1] was Active.
One may read the IC50 as the concentration needed to halve the response being measured. Consider `COc1cc(O)c2c(c1O)C(=O)[C@@H](CC(C)=O)[C@H](C)C2=O`, for which the half-inhibitory concentration (IC50) turned out to be 7.9 µM with HeLa [2], 10.8 µM in test [3], 15.4 µM in test [4] and 7.7 µM in the test with HUVEC.
The like results for `CC(=O)Cc1c(C)c(O)c2c(c1O)C(=O)CCC2O` (stereo unspecified) were, in that order, above 30 µM, above 30 µM, above 30 µM and 5.8 µM.
`CC(=O)Cc1c(C)c(O)c2c(c1O)C(=O)CCC2=O`: the concentration for half-maximal inhibition (IC50) in the test with HeLa [2] was 4 µM; in test [3], 1.9 µM; in test [4], 1.1 µM; in the test with HUVEC it was 1.8 µM. Besides, the result in the test on HeLa [5], with HeLa [7] and with HeLa [8] was Active. Further, the result with HeLa [6] was inactive.
On to `CC/C(=C(\c1ccccc1)c1ccc(OCCN(C)C)cc1)c1ccccc1`, for which, in the test with HeLa [9], the result was Active.
Turning to `COc1cccc2c1C(=O)c1c(O)c3c(c(O)c1C2=O)C[C@@](O)(C(=O)CO)C[C@@H]3O[C@H]1C[C@H](N)[C@H](O)[C@H](C)O1` [DOXORUBICIN], the 50% inhibitory concentration (IC50) with HeLa [2] was 0.22 µM; in test [3], 0.22 µM; in [4] it was 0.25 µM; with HUVEC, 0.4 µM. Also, the outcome in the test with HeLa [10] was Active.
Turning to `COc1cc(O)c2c(c1O)[C@H](O)[C@@H]1C[C@](C)(O)OC[C@@H]1C2=O`, the half-inhibitory concentration (IC50) is above 30 µM in the test with HeLa [2], 27 µM in test [3], above 30 µM in test [4] and 13.1 µM with HUVEC.
Turning to `COC1=CC(=O)c2c(O)c(C)c(CC(C)=O)c(O)c2C1=O` [JAVANICIN], the IC50 in the test on HeLa [2] turned out to be 9 µM; in test [3], 6.7 µM; in test [4] it was 5.5 µM; in the test with HUVEC it was 2.3 µM.
